Data as given in ChEMBL document CHEMBL1146196, “Bactericidal activity and resistance development profiling of dalbavancin” (2007).
Converted amounts (≈) assume the structure as drawn. The source made the active and inactive calls. The rule behind the calls is not given here.

Columns and labels:
[1] = tested on: Enterococcus faecalis; assay: Antimicrobial activity against vancomycin-susceptible Enterococcus faecalis FB766782; format: functional
[2] = tested on: Staphylococcus aureus; assay: Bacterial killing activity of methicillin-resistant Staphylococcus aureus at 0.25 ug/ml; format: functional, organism-based
Procedure, shortened: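 Time-kill per CLSI with a starting inoculum of approximately 10^7 CFU/ml. Dalbavancin was tested at 0.25, 1, 4 and 16 µg/ml, chosen to reflect free plasma levels plus a lower level. Viable counts were taken over 24 h and reported as log10 decrease.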

[3] = tested on: Staphylococcus haemolyticus; assay: Antimicrobial activity against Staphylococcus haemolyticus FB953975 by broth microdilution method; format: functional
[4] = tested on: Streptococcus pyogenes; assay: Antimicrobial activity against erythromycin-resistant Streptococcus pyogenes FB764371 by broth microdilution method; format: functional
Procedure, shortened: (§1)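 Clinical US hospital isolates. The medium was supplemented with 2 to 5% lysed horse blood.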

[5] = tested on: Staphylococcus aureus; assay: Antimicrobial activity against methicillin-susceptible Staphylococcus aureus FB1050986 by broth microdilution method; format: functional
Procedure, shortened: (§2)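 Clinical staphylococcal isolates from US hospitals with known resistance phenotypes.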

[6] = tested on: Enterococcus faecalis; assay: Antimicrobial activity against vancomycin-susceptible Enterococcus faecalis FB766323; format: functional
[7] = tested on: Staphylococcus epidermidis; assay: Antimicrobial activity against methicillin-resistant Staphylococcus epidermidis FB750345 by broth microdilution method; format: functional; procedure, shortened: as §2
[8] = tested on: Staphylococcus epidermidis; assay: Antimicrobial activity against methicillin-resistant Staphylococcus epidermidis FB758988 by broth microdilution method; format: functional; procedure, shortened: as §2
[9] = tested on: Staphylococcus epidermidis; assay: Antimicrobial activity against methicillin-resistant Staphylococcus epidermidis FB896283 by broth microdilution method; format: functional; procedure, shortened: as §2
[10] = tested on: Streptococcus pyogenes; assay: Antimicrobial activity against erythromycin-susceptible Streptococcus pyogenes FB1041626 by broth microdilution method; format: functional; procedure, shortened: as §1
[11] = tested on: Streptococcus pyogenes; assay: Bacterial killing activity of Streptococcus pyogenes at 0.25 ug/ml; format: functional
Procedure, shortened: (§3)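 CLSI time-kill in medium with 2 to 5% lysed horse blood; starting inoculum approximately 10^7 CFU/ml; dalbavancin at 0.25, 1, 4 and 16 µg/ml; viable counts followed to 24 h, killing expressed as log10 decrease.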

[12] = tested on: Staphylococcus aureus; assay: Antimicrobial activity against methicillin-resistant Staphylococcus aureus FB1051634 by broth microdilution method; format: functional; procedure, shortened: as §2
[13] = tested on: Staphylococcus haemolyticus; assay: Antimicrobial activity against Staphylococcus haemolyticus FB954177 by broth microdilution method; format: functional
[14] = tested on: Enterococcus faecium; assay: Antimicrobial activity against vancomycin-susceptible Enterococcus faecium FB769334
[15] = tested on: Staphylococcus aureus; assay: Bacterial killing activity of methicillin-susceptible Staphylococcus aureus at 0.25 ug/ml; format: functional, organism-based
Procedure, shortened: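 Time-kill per CLSI; inoculum approximately 10^7 CFU/ml; dalbavancin at 0.25, 1, 4 and 16 µg/ml; viable counts after 24 h exposure, expressed as log10 reduction.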

[16] = tested on: Staphylococcus aureus; assay: Antimicrobial activity against methicillin-susceptible Staphylococcus aureus FB892379 by broth microdilution method; format: functional; procedure, shortened: as §2
[17] = tested on: Staphylococcus aureus; assay: Antimicrobial activity against methicillin-resistant Staphylococcus aureus FB1065524 by broth microdilution method; format: functional; procedure, shortened: as §2
[18] = tested on: Streptococcus pyogenes; assay: Bacterial killing activity of Streptococcus pyogenes at >=1 ug/ml; format: functional; procedure, shortened: as §3
[19] = tested on: Enterococcus faecium; assay: Antimicrobial activity against vancomycin-susceptible Enterococcus faecium FB767191
[20] = tested on: Staphylococcus aureus; assay: Antimicrobial activity against vancomycin-intermediate Staphylococcus aureus FB988644; format: functional
[21] = tested on: Streptococcus pyogenes; assay: Antimicrobial activity against erythromycin-susceptible Streptococcus pyogenes FB1041775 by broth microdilution method; format: functional
[22] = tested on: Staphylococcus aureus; assay: Bacterial killing activity of methicillin-susceptible Staphylococcus aureus at 8 to 32 ug/ml; format: functional
[23] = tested on: Staphylococcus aureus; assay: Bacterial killing activity of methicillin-resistant Staphylococcus aureus at 8 to 32 ug/ml; format: functional
[24] = tested on: Staphylococcus aureus; assay: Bacterial killing activity of vancomycin-intermediate Staphylococcus aureus at 8 to 32 ug/ml; format: functional
[25] = tested on: Streptococcus pyogenes; assay: Bactericidal activity against Streptococcus pyogenes; format: functional

Row | Structure (SMILES) | MBC [1] [µg/mL] | MBC [3] [µg/mL] | MIC [3] [µg/mL] | MBC [4] [µg/mL] | MBC [5] [µg/mL] | MBC [6] [µg/mL] | MBC [7] [µg/mL] | MBC [8] [µg/mL] | MBC [9] [µg/mL] | MBC [10] [µg/mL] | MBC [12] [µg/mL] | MBC [13] [µg/mL] | MIC [13] [µg/mL] | MBC [14] [µg/mL] | MBC [16] [µg/mL] | MBC [17] [µg/mL] | MBC [19] [µg/mL] | MBC [20] [µg/mL] | MBC [21] [µg/mL] | also measured
1 | CN[C@H]1C(=O)N[C@@H]2Cc3ccc(cc3)Oc3cc4cc(c3O[C@@H]3O[C@H](C(=O)O)[C@@H](O)[C@H](O)[C@H]3NC(=O)CCCCCCCCC(C)C)Oc3ccc(cc3Cl)[C@@H](O)[C@@H]3NC(=O)[C@H](NC(=O)[C@@H]4NC(=O)[C@@H](NC2=O)c2cc(cc(O)c2Cl)Oc2cc1ccc2O)c1ccc(O)c(c1)-c1c(O[C@H]2O[C@H](CO)[C@@H](O)[C@H](O)[C@@H]2O)cc(O)cc1[C@@H](C(=O)NCCCN(C)C)NC3=O [DALBAVANCIN] | 4 (≈ 2.2 µM) | 0.25 (≈ 0.138 µM) | 0.12 (≈ 0.0661 µM) | 0.008 (≈ 0.0044 µM) | 1 (≈ 0.55 µM) | 8 (≈ 4.4 µM) | 0.06 (≈ 0.033 µM) | 0.06 (≈ 0.033 µM) | 0.03 (≈ 0.0165 µM) | 0.008 (≈ 0.0044 µM) | 0.06 (≈ 0.033 µM) | 0.12 (≈ 0.0661 µM) | 0.03 (≈ 0.0165 µM) | 2 (≈ 1.1 µM) | 0.06 (≈ 0.033 µM) | 0.5 (≈ 0.275 µM) | 2 (≈ 1.1 µM) | 2 (≈ 1.1 µM) | 0.25 (≈ 0.138 µM) | MIC [1]: 0.06 µg/mL (≈ 0.033 µM); Activity [2]: Active; MIC [4]: 0.008 µg/mL (≈ 0.0044 µM); MIC [5]: 0.06 µg/mL (≈ 0.033 µM); MIC [6]: 0.03 µg/mL (≈ 0.0165 µM); MIC [7]: 0.06 µg/mL (≈ 0.033 µM); MIC [8]: 0.06 µg/mL (≈ 0.033 µM); MIC [9]: 0.03 µg/mL (≈ 0.0165 µM); MIC [10]: 0.008 µg/mL (≈ 0.0044 µM); Log10 cfu [11]: >3; MIC [12]: 0.06 µg/mL (≈ 0.033 µM); MIC [14]: 0.015 µg/mL (≈ 0.00826 µM); Activity [15]: Active; MIC [16]: 0.06 µg/mL (≈ 0.033 µM); MIC [17]: 0.06 µg/mL (≈ 0.033 µM); Log10 cfu [18]: 5; MIC [19]: 0.03 µg/mL (≈ 0.0165 µM); MIC [20]: 1 µg/mL (≈ 0.55 µM); MIC [21]: 0.008 µg/mL (≈ 0.0044 µM)
2 | CN[C@H](CC(C)C)C(=O)N[C@H]1C(=O)N[C@@H](CC(N)=O)C(=O)N[C@H]2C(=O)N[C@H]3C(=O)N[C@H](C(=O)N[C@H](C(=O)O)c4cc(O)cc(O)c4-c4cc3ccc4O)[C@H](O)c3ccc(c(Cl)c3)Oc3cc2cc(c3O[C@@H]2O[C@H](CO)[C@@H](O)[C@H](O)[C@H]2O[C@H]2C[C@](C)(N)[C@H](O)[C@H](C)O2)Oc2ccc(cc2Cl)[C@H]1O [VANCOMYCIN] | > 32 | 4 (≈ 2.76 µM) | 4 (≈ 2.76 µM) | 0.5 (≈ 0.345 µM) | 2 (≈ 1.38 µM) | > 32 | 2 (≈ 1.38 µM) | 2 (≈ 1.38 µM) | 2 (≈ 1.38 µM) | 0.5 (≈ 0.345 µM) | 1 (≈ 0.69 µM) | > 32 | 1 (≈ 0.69 µM) | 16 (≈ 11 µM) | 1 (≈ 0.69 µM) | 1 (≈ 0.69 µM) | > 32 | 8 (≈ 5.52 µM) | > 2 | Log10 cfu [22]: >=3; Log10 cfu [23]: >=3; Log10 cfu [24]: >=3; Log10 cfu [25]: <2
